Reference: PubChem BioAssay AID617 (SRMLSC, 2007)

These molecules were tested on E. coli BW25113 ΔtolC growth inhibition, OD615 (assay: E. coli ΔtolC antibacterial growth inhibition – strain BW25113 ΔtolC::kan, dose response (AID 617)).
How it was run: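 System – E. coli BW25113 ΔtolC::kan bacteria · Input – inoculum from 1:1000-diluted 1.5 h subculture · Buffer or medium – LB plus kanamycin · Compound – serial dilution series of compound · Timing – bacterial growth with compound for 20 h, 37 °C · Measured by – OD615 · Read-out basis – growth-inhibition IC50 from four-parameter logistic curve, bounds set to 0% and 100% · Benchmarks – chloramphenicol 30 µM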

Q: For `COC(=O)c1c(C)oc2ccc(OC(=O)c3cccs3)cc12`, which IC50 is on record?
A: 9.49 µM

Q: For `C(=C\c1ccccc1)/CSc1nnc(-c2ccccn2)n1Cc1ccco1`, which IC50 is on record?
A: 12 µM

Q: How did the IC50 turn out when `COc1ccc(Cl)cc1N(C)C(=O)CCc1nc(-c2ccc(C)cc2)no1` was run?
A: 15.2 µM

Q: With `CC1=C(C(=O)OC2CCCC2)C(c2ccc(C)o2)C2=C(CC(c3cccs3)CC2=O)N1` (stereo unspecified) as the molecule, how does the IC50 read?
A: 11.2 µM

Q: Which IC50 does the source give for `CCCc1ccc(Oc2cn[nH]c2-c2ccc(O)cc2O)cc1` here?
A: 0.24 µM

Q: How did the IC50 turn out when `CCCOc1ccc(C(=O)N2CCN(c3ccc(NC(=O)CC)cc3Cl)CC2)cc1` was run?
A: 14.6 µM

Q: For `O=C(CCSc1nc(-c2ccco2)cc(C(F)(F)F)n1)N1CCCc2ccccc21`, which IC50 is on record?
A: 9.2 µM

Q: With `Brc1ccccc1Cn1c(-c2cncs2)nc2ccccc21` as the molecule, how does the IC50 read?
A: 10.6 µM

Q: `N#Cc1nc(-c2ccc(OCc3ccccc3)cc2)oc1NCCCN1CCOCC1` was tested. Which IC50 did it give?
A: 25.9 µM

Q: How did the IC50 turn out when `CCOC(=O)C1CCN(c2ncnc3c2oc2ccc(Br)cc23)CC1` was run?
A: 12.8 µM

Q: Which IC50 does the source give for `CC1=C(C(=O)OCC(C)C)C(c2cc3c(cc2Br)OCO3)NC(=O)N1C` (stereo unspecified) here?
A: 18.1 µM

Q: With `CCC1(C)Cc2ccccc2-c2nc3n(c(=O)c21)CCCCC3` (stereo unspecified) as the molecule, how does the IC50 read?
A: 15.8 µM

Q: For `O=C1c2[nH]nc(-c3ccccc3O)c2C(c2cccc(Cl)c2)N1CC1CCCO1` (stereo unspecified), which IC50 is on record?
A: 4.35 µM

Q: How did the IC50 turn out when `CC1(C)CC(=O)C=C(NCCN2CCN(C(=O)Nc3ccc(Cl)c(Cl)c3)CC2)C1` was run?
A: 20.3 µM

Q: For `Cc1cccc(-n2ncc3c(N4CCC(C)CC4)ncnc32)c1`, which IC50 is on record?
A: 13 µM

Q: For `COc1ccc(-n2c(COc3ccccc3)nnc2SCc2ccc(C#N)cc2)cc1`, which IC50 is on record?
A: 14.2 µM

Q: With `O=C(COc1cccc2ccccc12)N1CCN(c2ccccc2)CC1` as the molecule, how does the IC50 read?
A: 22.6 µM

Q: Which IC50 does the source give for `O=c1c(-c2nc3ccccc3o2)c2oc3ccccc3n2c2ccccc12` here?
A: 17.6 µM

Q: `Cc1cc(Cl)ccc1OC(C)C(=O)Nc1ccccc1N1CCOCC1` (stereo unspecified) was tested. Which IC50 did it give?
A: 8.59 µM

Q: How did the IC50 turn out when `Cc1ccc(SCC(=O)N(Cc2nc(-c3ccccc3)no2)C(C)C)cc1` was run?
A: 10.8 µM

Q: With `CC1CCc2cc(F)ccc2N1C(=O)c1cc2nc(-c3ccco3)cc(C(F)(F)F)n2n1` (stereo unspecified) as the molecule, how does the IC50 read?
A: 11.2 µM

Q: Which IC50 does the source give for `Cc1c(CCC(=O)O)c(=O)oc2cc3occ(-c4ccc(F)cc4)c3cc12` here?
A: 5.48 µM

Q: For `CC(C)C(C(=O)NCc1ccco1)N(C(=O)CNS(=O)(=O)c1ccc(Cl)cc1)C1CCCC1` (stereo unspecified), which IC50 is on record?
A: 24.8 µM

Q: Which IC50 does the source give for `COCc1nnc(NC(=O)c2ccc(S(=O)(=O)N(C)c3ccccc3)cc2)o1` here?
A: 6.56 µM

Q: With `COc1ccc(Cn2nnnc2C(C(C)C)N2CCc3ccccc32)cc1` (stereo unspecified) as the molecule, how does the IC50 read?
A: 12.7 µM

Q: With `O=C(O)CCC(=O)N1CCc2cc(S(=O)(=O)N3CCC(Cc4ccccc4)CC3)ccc21` as the molecule, how does the IC50 read?
A: 1.06 µM

Q: With `O=C1Nc2ccccc2C12OCC(COc1ccc(Cl)cc1)O2` (stereo unspecified) as the molecule, how does the IC50 read?
A: 17.4 µM

Q: How did the IC50 turn out when `C=CCOC(=O)C(C#N)c1nc2ccccc2nc1N1CCN(Cc2ccccc2)CC1` (stereo unspecified) was run?
A: 17.2 µM

Q: Which IC50 does the source give for `CCc1c(C(=O)Nc2ncn(Cc3cccc(C)c3)n2)csc1C` here?
A: 29.1 µM

Q: How did the IC50 turn out when `O=S(=O)(NCCSc1ccc(Cl)cc1)c1ccc2c(c1)OCCO2` was run?
A: 8.89 µM

Q: `Clc1cccc(NCc2nnc(SCc3ccccc3)o2)c1` was tested. Which IC50 did it give?
A: 9.57 µM

Q: `CCn1cc(Br)c(C(=O)Nc2ccc(C(=O)OC(C)C)cc2)n1` was tested. Which IC50 did it give?
A: 12.3 µM

Q: How did the IC50 turn out when `CN(C)c1ccc(/C=N/n2ncc3ccccc32)cc1` was run?
A: 34.6 µM

Q: `CCCCOC(=O)Nc1cc(C(=O)OC)ccc1C(=O)OC` was tested. Which IC50 did it give?
A: 26.8 µM

Q: With `CC1=CC(C)(C)N(C(=O)c2ccc(F)cc2)c2cc3c(cc21)OCO3` as the molecule, how does the IC50 read?
A: 12.7 µM

Q: How did the IC50 turn out when `c1csc(-c2nc3nc4ccccc4nc3n2Cc2ccc3c(c2)OCO3)c1` was run?
A: 9.62 µM

Q: `Cc1cccc(N2CCN(C(=O)c3cc4n(n3)C(C(F)(F)F)CC(c3ccco3)N4)CC2)c1C` (stereo unspecified) was tested. Which IC50 did it give?
A: 6.74 µM

Q: Which IC50 does the source give for `Cc1cc(NC(=O)COC(=O)C(Nc2ccc(C(F)(F)F)cc2Cl)C(C)C)no1` (stereo unspecified) here?
A: 5.37 µM

Q: For `COc1ccccc1C1CC(c2ccc(Cl)cc2)Nc2ncnn21` (stereo unspecified), which IC50 is on record?
A: 15.1 µM

Q: Which IC50 does the source give for `N=c1n(CCN2CCOCC2)c2ccccc2n1CC(=O)c1ccc(Cl)c(Cl)c1` here?
A: 27.1 µM

Q: With `CC(C)N(Cc1nc(-c2ccc(Cl)cc2)no1)C(=O)c1cccs1` as the molecule, how does the IC50 read?
A: 18.9 µM
